From ChEMBL document CHEMBL4028913, “Discovery of Novel Potent VEGFR-2 Inhibitors Exerting Significant Antiproliferative Activity against Cancer Cell Lines” (J Med Chem, 2018)
The source made the active and inactive calls. The rule behind the calls is not given here.

Experiments:
786-0 = test: Cytotoxicity against human 786-0 cells after 48 hrs by SRB assay; assay type: functional; conditions: 786-0, 48 h
Summary of the method: (§1)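 NCI-60 panel; cells grown in RPMI 1640 with 5% FBS and 2 mM L-glutamine, plated at 5000–40 000 cells/well by doubling time, preincubated 24 h (37 °C, 5% CO2). Drug added at five concentrations, 1-log steps from 10−4 to 10−8 M, for 48 h. Fixed with TCA, stained with 0.4% SRB, absorbance read at 515 nm. Percent growth computed against time-zero and untreated controls; GI50, TGI and LC50 derived.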

OVCAR-3 = test: Cytotoxicity against human OVCAR3 cells after 48 hrs by SRB assay; assay type: functional; conditions: OVCAR-3, 48 h; summary of the method: as §1
Homo sapiens = species: Homo sapiens; test: Inhibition of human PDGFR at 0.5 uM relative to control
[1] = target: STE20-like serine/threonine-protein kinase (Homo sapiens) (UniProt Q9H2G2); test: Inhibition of human SLK at 0.5 uM relative to control
HT-29 = test: Cytotoxicity against human HT-29 cells after 48 hrs by SRB assay; assay type: functional; conditions: HT-29, 48 h; summary of the method: as §1
[2] = target: Ephrin type-A receptor 5 (Homo sapiens) (UniProt P54756); test: Inhibition of human EPHA5 at 0.5 uM relative to control
[3] = Potency index, ratio of sorafenib GI50 to test compound GI50 for human CNS cancer cells; assay type: functional, CNS cancer cell
Summary of the method: (§2)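 GI50 is the concentration giving 50% reduction in net protein increase relative to control. Potency index is the reference-drug GI50 divided by the test-compound GI50.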

Melanoma cell = test: Potency index, ratio of sunitinib GI50 to test compound GI50 for human melanoma cells; assay type: functional; summary of the method: as §2
BT-549 = test: Cytotoxicity against human BT549 cells after 48 hrs by SRB assay; assay type: functional; conditions: BT-549, 48 h; summary of the method: as §1
A498 = test: Cytotoxicity against human A498 cells after 48 hrs by SRB assay; assay type: functional; conditions: A498, 48 h; summary of the method: as §1
UACC-62 = test: Cytotoxicity against human UACC62 cells after 48 hrs by SRB assay; assay type: functional; conditions: UACC-62, 48 h
Summary of the method: (§3)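 NCI-60 panel, five doses at 1-log steps from 10−4 to 10−8 M. Cells grown in RPMI 1640 with 5% FBS and 2 mM L-glutamine, seeded at 5000–40 000 cells/well and preincubated 24 h. Tz plates were TCA-fixed at drug addition. Drug exposure 48 h at 37 °C, then TCA fixation, 0.4% SRB stain and absorbance at 515 nm. GI50 taken from percent growth relative to Tz and control.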

HCT-15 = test: Cytotoxicity against human HCT15 cells after 48 hrs by SRB assay; assay type: functional; conditions: HCT-15, 48 h; summary of the method: as §1
Leukemia cell = test: Potency index, ratio of sunitinib GI50 to test compound GI50 for human leukemia cells; assay type: functional; summary of the method: as §2
[4] = Potency index, ratio of test compound LC50 to sunitinib LC50 for human renal cancer cells; assay type: functional, Renal cancer cell
SK-MEL-28 = test: Cytotoxicity against human SK-MEL-28 cells after 48 hrs by SRB assay; assay type: functional; conditions: SK-MEL-28, 48 h; summary of the method: as §1
HOP-92 = test: Cytotoxicity against human HOP92 cells after 48 hrs by SRB assay; assay type: functional; conditions: HOP-92, 48 h; summary of the method: as §1
[5] = Potency index, ratio of sunitinib TGI to test compound TGI for human renal cancer cells; assay type: functional, Renal cancer cell
SF-539 = test: Cytotoxicity against human SF539 cells after 48 hrs by SRB assay; assay type: functional; conditions: SF-539, 48 h; summary of the method: as §1
[6] = target: Proto-oncogene tyrosine-protein kinase Src (Homo sapiens) (UniProt P12931); conditions: at 0.5 µM
[7] = target: T1, Vascular endothelial growth factor receptor 2 (Homo sapiens, UniProt P35968); conditions: at 10 µM
HL-60(TB) = test: Cytotoxicity against human HL-60(TB) cells after 48 hrs by SRB assay; assay type: functional; conditions: HL-60, 48 h
Summary of the method: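 NCI-60 panel screen. Cells grown in RPMI 1640 with 5% FBS and 2 mM L-glutamine, plated at 5000–40 000 cells/well by doubling time, and preincubated 24 h at 37 °C in 5% CO2; Tz plates fixed at drug addition. Five concentrations, 1-log steps from 10−4 to 10−8 M, for 48 h. Suspension cells fixed with TCA (16% final), stained with 0.4% SRB, read at 515 nm. GI50, TGI and LC50 from percent-growth formulas.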

SK-OV-3 = test: Cytotoxicity against human SKOV3 cells after 48 hrs by SRB assay; assay type: functional; conditions: SK-OV-3, 48 h; summary of the method: as §1
[8] = target: Ephrin type-A receptor 7 (Homo sapiens) (UniProt Q15375); test: Inhibition of human EPHA7 at 0.5 uM relative to control
SNB-75 = test: Cytotoxicity against human SNB75 cells after 48 hrs by SRB assay; assay type: functional; conditions: SNB-75, 48 h; summary of the method: as §1
RXF 393 = test: Cytotoxicity against human RXF393 cells after 48 hrs by SRB assay; assay type: functional; conditions: RXF 393, 48 h; summary of the method: as §1
COLO 205 = test: Cytotoxicity against human COLO205 cells after 48 hrs by SRB assay; assay type: functional; conditions: COLO 205, 48 h; summary of the method: as §1
SW-620 = test: Cytotoxicity against human SW620 cells after 48 hrs by SRB assay; assay type: functional; conditions: SW-620, 48 h; summary of the method: as §3
[9] = target: Mitogen-activated protein kinase kinase kinase 7 (Homo sapiens) (UniProt O43318); test: Inhibition of human TAK1 at 0.5 uM relative to control
[10] = target: T1, Vascular endothelial growth factor receptor 2
MDA-MB-468 = test: Cytotoxicity against human MDA-MB-468 cells after 48 hrs by SRB assay; assay type: functional; conditions: MDA-MB-468, 48 h; summary of the method: as §1
[11] = read-out: LC50 (the source's name)

T1 sequence (P35968 whole entry): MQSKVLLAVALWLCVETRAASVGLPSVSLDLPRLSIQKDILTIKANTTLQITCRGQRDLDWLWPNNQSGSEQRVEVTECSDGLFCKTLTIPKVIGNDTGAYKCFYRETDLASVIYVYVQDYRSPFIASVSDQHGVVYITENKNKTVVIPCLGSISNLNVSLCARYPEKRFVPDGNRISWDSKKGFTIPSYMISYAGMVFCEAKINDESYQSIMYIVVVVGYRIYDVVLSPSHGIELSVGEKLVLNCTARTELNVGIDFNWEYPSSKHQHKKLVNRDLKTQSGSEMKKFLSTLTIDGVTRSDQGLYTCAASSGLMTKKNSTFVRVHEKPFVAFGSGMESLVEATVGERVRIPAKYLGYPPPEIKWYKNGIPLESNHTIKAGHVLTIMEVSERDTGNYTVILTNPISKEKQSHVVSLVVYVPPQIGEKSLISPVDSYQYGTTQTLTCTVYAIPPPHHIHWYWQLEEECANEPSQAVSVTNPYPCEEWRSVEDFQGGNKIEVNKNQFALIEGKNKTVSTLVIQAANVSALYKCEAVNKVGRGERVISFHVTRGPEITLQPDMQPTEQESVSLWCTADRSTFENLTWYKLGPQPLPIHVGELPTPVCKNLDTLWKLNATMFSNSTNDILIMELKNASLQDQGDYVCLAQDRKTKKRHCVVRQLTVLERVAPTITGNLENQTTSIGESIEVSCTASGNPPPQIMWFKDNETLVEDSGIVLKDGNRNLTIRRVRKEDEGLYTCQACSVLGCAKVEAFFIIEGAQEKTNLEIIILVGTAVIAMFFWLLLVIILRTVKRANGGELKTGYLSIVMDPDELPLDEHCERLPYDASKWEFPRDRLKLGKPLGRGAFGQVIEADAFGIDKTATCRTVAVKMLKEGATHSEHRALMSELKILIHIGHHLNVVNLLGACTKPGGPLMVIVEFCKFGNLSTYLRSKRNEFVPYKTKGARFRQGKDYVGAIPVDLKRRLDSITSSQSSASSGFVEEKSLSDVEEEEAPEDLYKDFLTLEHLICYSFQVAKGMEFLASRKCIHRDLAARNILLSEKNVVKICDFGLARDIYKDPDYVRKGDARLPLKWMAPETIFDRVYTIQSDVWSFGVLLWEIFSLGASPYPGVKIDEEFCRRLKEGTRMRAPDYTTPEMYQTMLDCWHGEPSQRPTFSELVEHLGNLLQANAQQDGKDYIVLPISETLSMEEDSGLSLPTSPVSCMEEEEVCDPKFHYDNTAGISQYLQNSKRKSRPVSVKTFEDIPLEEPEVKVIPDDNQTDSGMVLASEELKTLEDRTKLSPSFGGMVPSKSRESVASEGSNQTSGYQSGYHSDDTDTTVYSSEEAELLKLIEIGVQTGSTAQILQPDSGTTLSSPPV
Sequence of Proto-oncogene tyrosine-protein kinase Src (Homo sapiens) (P12931 2-536 limits assumed): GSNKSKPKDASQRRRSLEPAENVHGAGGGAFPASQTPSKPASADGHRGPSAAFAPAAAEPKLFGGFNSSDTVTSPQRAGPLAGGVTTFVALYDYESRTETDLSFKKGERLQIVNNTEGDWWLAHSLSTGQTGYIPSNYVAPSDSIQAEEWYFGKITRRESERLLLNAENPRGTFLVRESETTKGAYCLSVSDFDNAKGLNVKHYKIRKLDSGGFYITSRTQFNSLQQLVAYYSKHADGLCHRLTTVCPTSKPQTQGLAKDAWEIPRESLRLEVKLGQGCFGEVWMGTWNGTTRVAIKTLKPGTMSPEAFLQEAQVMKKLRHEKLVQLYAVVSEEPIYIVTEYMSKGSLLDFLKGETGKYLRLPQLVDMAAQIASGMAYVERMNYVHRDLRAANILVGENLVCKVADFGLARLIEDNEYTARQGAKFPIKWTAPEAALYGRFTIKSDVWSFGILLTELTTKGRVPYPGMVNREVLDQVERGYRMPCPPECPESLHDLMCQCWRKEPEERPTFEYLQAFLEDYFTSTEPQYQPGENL
Sequence of STE20-like serine/threonine-protein kinase (Homo sapiens) (Q9H2G2 whole entry, looked up): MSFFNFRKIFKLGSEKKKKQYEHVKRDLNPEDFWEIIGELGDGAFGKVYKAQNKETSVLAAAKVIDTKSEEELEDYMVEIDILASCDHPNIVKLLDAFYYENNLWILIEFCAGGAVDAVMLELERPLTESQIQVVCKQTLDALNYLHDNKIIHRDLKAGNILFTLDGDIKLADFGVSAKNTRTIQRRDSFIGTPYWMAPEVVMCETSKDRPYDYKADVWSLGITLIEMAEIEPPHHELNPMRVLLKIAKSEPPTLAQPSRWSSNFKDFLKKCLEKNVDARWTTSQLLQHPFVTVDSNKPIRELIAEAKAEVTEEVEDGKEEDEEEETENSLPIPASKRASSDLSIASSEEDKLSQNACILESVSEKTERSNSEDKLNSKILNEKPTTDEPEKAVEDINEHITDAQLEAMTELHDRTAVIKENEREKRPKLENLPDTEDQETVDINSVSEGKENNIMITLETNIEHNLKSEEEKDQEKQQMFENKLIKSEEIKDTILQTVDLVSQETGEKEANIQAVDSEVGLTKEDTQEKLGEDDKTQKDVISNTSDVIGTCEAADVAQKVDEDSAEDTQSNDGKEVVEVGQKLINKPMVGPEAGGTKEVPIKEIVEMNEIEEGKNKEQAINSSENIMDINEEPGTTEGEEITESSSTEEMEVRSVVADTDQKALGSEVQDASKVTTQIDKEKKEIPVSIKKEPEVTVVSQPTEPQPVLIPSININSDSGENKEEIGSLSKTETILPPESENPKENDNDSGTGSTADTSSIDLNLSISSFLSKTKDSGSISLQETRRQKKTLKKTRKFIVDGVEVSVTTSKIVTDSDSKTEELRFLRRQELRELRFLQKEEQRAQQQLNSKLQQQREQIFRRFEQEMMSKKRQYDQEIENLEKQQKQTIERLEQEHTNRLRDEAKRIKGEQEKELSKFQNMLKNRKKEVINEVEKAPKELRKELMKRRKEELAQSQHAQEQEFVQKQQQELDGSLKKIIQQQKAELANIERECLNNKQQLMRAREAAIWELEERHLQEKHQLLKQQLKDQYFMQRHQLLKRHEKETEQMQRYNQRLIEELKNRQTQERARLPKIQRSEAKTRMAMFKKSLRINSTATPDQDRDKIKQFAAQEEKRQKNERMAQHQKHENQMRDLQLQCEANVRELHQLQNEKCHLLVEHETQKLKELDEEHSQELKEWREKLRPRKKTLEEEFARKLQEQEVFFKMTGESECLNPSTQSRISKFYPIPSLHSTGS
Sequence of Ephrin type-A receptor 7 (Homo sapiens) (Q15375 28-998 limits assumed): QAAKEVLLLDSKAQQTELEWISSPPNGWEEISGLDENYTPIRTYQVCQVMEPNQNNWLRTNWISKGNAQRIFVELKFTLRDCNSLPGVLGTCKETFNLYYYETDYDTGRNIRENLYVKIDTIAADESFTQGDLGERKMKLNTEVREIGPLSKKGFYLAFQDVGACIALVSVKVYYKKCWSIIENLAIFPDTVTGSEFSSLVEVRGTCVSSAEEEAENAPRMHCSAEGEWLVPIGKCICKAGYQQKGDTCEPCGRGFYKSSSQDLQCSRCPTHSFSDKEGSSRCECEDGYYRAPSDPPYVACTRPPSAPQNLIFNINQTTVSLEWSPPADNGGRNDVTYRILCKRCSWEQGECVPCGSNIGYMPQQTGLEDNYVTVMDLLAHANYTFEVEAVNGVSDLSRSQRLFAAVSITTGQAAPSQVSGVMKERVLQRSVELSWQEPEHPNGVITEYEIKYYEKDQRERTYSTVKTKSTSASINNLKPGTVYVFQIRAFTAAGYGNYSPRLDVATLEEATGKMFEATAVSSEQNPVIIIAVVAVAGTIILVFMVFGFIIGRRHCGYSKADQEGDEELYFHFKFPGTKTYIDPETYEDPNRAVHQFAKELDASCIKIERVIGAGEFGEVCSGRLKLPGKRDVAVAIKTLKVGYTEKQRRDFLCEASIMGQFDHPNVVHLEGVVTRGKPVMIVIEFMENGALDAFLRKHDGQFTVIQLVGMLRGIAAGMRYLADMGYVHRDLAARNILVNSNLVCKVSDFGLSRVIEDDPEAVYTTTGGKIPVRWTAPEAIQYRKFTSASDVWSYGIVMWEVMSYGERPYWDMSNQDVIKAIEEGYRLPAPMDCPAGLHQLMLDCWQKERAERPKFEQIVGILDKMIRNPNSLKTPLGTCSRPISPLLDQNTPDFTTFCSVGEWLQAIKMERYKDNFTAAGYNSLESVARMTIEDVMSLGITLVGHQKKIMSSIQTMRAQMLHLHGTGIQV
Sequence of Mitogen-activated protein kinase kinase kinase 7 (Homo sapiens) (O43318 whole entry, looked up): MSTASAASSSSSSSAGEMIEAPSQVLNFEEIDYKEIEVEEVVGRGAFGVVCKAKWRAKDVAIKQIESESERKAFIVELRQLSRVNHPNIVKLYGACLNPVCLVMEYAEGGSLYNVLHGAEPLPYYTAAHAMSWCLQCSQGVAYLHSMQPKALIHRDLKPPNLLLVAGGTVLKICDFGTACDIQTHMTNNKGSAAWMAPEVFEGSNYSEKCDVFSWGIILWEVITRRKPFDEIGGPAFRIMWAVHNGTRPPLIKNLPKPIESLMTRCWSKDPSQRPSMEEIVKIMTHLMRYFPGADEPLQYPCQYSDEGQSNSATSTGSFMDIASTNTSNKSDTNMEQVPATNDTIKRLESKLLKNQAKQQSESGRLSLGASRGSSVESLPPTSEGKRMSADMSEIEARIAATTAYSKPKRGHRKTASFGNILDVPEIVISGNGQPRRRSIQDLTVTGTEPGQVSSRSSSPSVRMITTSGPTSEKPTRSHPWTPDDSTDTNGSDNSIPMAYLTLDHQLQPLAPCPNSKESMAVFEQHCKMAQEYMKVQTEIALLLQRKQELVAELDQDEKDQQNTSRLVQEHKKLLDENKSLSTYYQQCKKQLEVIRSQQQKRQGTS

SMILES: COc1cc2ncnc(Oc3ccc(NC(=O)Nc4ccc(CN5CCOCC5)c(C(F)(F)F)c4)c4ccccc34)c2cc1OC
- GI50 (786-0): 0.79 µM
- TGI (786-0): 5.37 µM
- CC50 (786-0; [11]): 26.9 µM
- GI50 (OVCAR-3): 1 µM
- TGI (OVCAR-3): 9.55 µM
- CC50 (OVCAR-3; [11]): 42.7 µM
- inhibition (Homo sapiens): Active
- inhibition [1]: Active
- GI50 (HT-29): 0.45 µM
- TGI (HT-29): 13.2 µM
- CC50 (HT-29; [11]): > 100 µM
- inhibition [2]: Active
- RatioGI50 [3]: 1.6 - 2.9
- RatioGI50 (Melanoma cell): 1.1 - 3.7
- GI50 (BT-549): 1.15 µM
- TGI (BT-549): 7.41 µM
- CC50 (BT-549; [11]): 34.7 µM
- GI50 (A498): 0.05 µM
- TGI (A498): 0.52 µM
- CC50 (A498; [11]): 30.9 µM
- GI50 (UACC-62): 0.6 µM
- TGI (UACC-62): 3.47 µM
- CC50 (UACC-62; [11]): 18.6 µM
- GI50 (HCT-15): 1 µM
- TGI (HCT-15): 5.13 µM
- CC50 (HCT-15; [11]): 28.2 µM
- RatioGI50 (Leukemia cell): 5 - 7.7
- RatioLC50 [4]: 1.3
- GI50 (SK-MEL-28): 0.89 µM
- TGI (SK-MEL-28): 4.79 µM
- CC50 (SK-MEL-28; [11]): 42.7 µM
- GI50 (HOP-92): 0.32 µM
- TGI (HOP-92): 7.76 µM
- CC50 (HOP-92; [11]): 91.2 µM
- Ratio [5]: 3.2
- GI50 (SF-539): 1.58 µM
- TGI (SF-539): 19.5 µM
- CC50 (SF-539; [11]): 52.5 µM
- inhibition [6]: Active
- inhibition [7]: 97.8%
- GI50 (HL-60(TB)): 0.38 µM
- TGI (HL-60(TB)): 2.14 µM
- CC50 (HL-60(TB); [11]): > 100 µM
- GI50 (SK-OV-3): 0.23 µM
- TGI (SK-OV-3): 0.95 µM
- CC50 (SK-OV-3; [11]): 37.1 µM
- inhibition [8]: Active
- GI50 (SNB-75): 1.05 µM
- TGI (SNB-75): 13.8 µM
- CC50 (SNB-75; [11]): 38.9 µM
- GI50 (RXF 393): 1.05 µM
- TGI (RXF 393): 7.08 µM
- CC50 (RXF 393; [11]): 29.5 µM
- GI50 (COLO 205): 0.38 µM
- TGI (COLO 205): 3.39 µM
- CC50 (COLO 205; [11]): > 100 µM
- GI50 (SW-620): 1.1 µM
- TGI (SW-620): 11.8 µM
- CC50 (SW-620; [11]): > 100 µM
- inhibition [9]: Active
- IC50 [10]: 0.0334 µM
- GI50 (MDA-MB-468): 0.23 µM
- TGI (MDA-MB-468): 2.82 µM
- CC50 (MDA-MB-468; [11]): 72.4 µM
